Converted amounts (≈) assume the structure as drawn. The source made the active and inactive calls. The calls are words filed in the database; no cut-off is given here.
Key:
[1] = tested on: NCI/ADR-RES; experiment: Growth inhibition of human NCI/ADR-RES cells at 10 uM incubated for 48 hrs by sulforhodamine B assay; type: functional, cell-based
Procedure, shortened: (§1)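 NCI 60-line panel, single 10 μM dose. Cells were grown in RPMI-1640 with 5% FBS and 2 mM L-glutamine and pre-incubated 24 h before compound addition (DMSO stock). Exposure was 48 h at 37 °C, 5% CO2. Cells were fixed with cold TCA (10% final), stained with 0.4% SRB, bound dye dissolved in 10 mM Tris base, A515 read. Growth was taken relative to time-zero and untreated control plates.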

[2] = tested on: CAKI-1; experiment: Growth inhibition of human Caki1 cells at 10 uM incubated for 48 hrs by sulforhodamine B assay; type: functional, cell-based
Procedure, shortened: (§2)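 NCI 60-cell-line screen at a single 10 µM dose. Cells in RPMI-1640 with 5% FBS and 2 mM L-glutamine, pre-incubated 24 h, then treated for 48 h at 37 °C. TCA fixation, sulforhodamine B staining, absorbance at 515 nm. Percentage growth calculated against time-zero and untreated controls.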

[3] = tested on: NCI-H23; experiment: Growth inhibition of human NCI-H23 cells at 10 uM incubated for 48 hrs by sulforhodamine B assay; type: functional, cell-based; procedure, shortened: as §1
[4] = tested on: SNB-19; experiment: Growth inhibition of human SNB19 cells at 10 uM incubated for 48 hrs by sulforhodamine B assay; type: functional, cell-based
Procedure, shortened: (§3)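 NCI-60 single-dose screen at 10 µM for 48 h. Cells were grown in RPMI-1640 with 5% FBS and 2 mM L-glutamine and preincubated 24 h before compound. Time-zero plates were TCA-fixed at compound addition. After exposure, cells were TCA-fixed, stained with SRB and read at 515 nm. Percentage growth was calculated against time-zero and untreated-control absorbances.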

[5] = tested on: UACC-62; experiment: Growth inhibition of human UACC62 cells at 10 uM incubated for 48 hrs by sulforhodamine B assay; type: functional, cell-based; procedure, shortened: as §3
[6] = tested on: KM12; experiment: Growth inhibition of human KM12 cells at 10 uM incubated for 48 hrs by sulforhodamine B assay; type: functional, cell-based; procedure, shortened: as §1
[7] = tested on: SN12C; experiment: Growth inhibition of human SN12C cells at 10 uM incubated for 48 hrs by sulforhodamine B assay; type: functional, cell-based; procedure, shortened: as §3
[8] = tested on: Candida albicans; experiment: Growth inhibition of Candida albicans ATCC 10231 at 15.62 ug/ml incubated for 48 hrs under dark condition by broth microdilution method relative to control; type: functional; conditions: ATCC 10231, 48 h, read-out: GI
Procedure, shortened: (§4)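 CLSI M27-A3 broth microdilution in RPMI-1640, DMSO ≤1%. Inoculum 1-5 × 10^3 CFU/mL. Incubated 48 h at 30 °C, dark. % inhibition = 100 − (OD405 test − sterility control)/(OD405 growth control − sterility control), with growth and sterility control wells. Triplicate.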

[9] = tested on: Escherichia coli; experiment: Antibacterial activity against Escherichia coli ATCC 25922 after 24 hrs by resazurin dye based microdilution assay; type: functional; conditions: ATCC 25922, 24 h
Procedure, shortened: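 MIC taken as the lowest concentration giving visible inhibition and/or by resazurin (1 mg/mL). Gentamicin was the control. Run in duplicate, repeated at least three times.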

[10] = tested on: TK-10; experiment: Growth inhibition of human TK10 cells at 10 uM incubated for 48 hrs by sulforhodamine B assay; type: functional, cell-based; procedure, shortened: as §3
[11] = tested on: Leishmania panamensis; experiment: Antileshmanial activity against EpiR/GFP fused Leishmania panamensis MHOM/CO/87/UA140 intracellular amastigotes infected in human […] cells after 72 hrs by flow cytometric method; type: functional, cell-based; conditions: MHOM/CO/87/UA140, 72 h
Procedure, shortened: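 PMA-treated U-937 cells (3 × 10^5 cells/mL) infected with stationary-phase GFP L. panamensis promastigotes (15:1), 3 h at 34 °C, then washed. After 24 h, compounds added at 50, 12.5, 3.125 and 0.78 µg/mL for 72 h at 37 °C. EC50 by Probit; triplicate, two experiments.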

[12] = tested on: ACHN; experiment: Growth inhibition of human ACHN cells at 10 uM incubated for 48 hrs by sulforhodamine B assay; type: functional, cell-based; procedure, shortened: as §2
[13] = tested on: NCI-H522; experiment: Growth inhibition of human NCI-H522 cells at 10 uM incubated for 48 hrs by sulforhodamine B assay; type: functional, cell-based; procedure, shortened: as §1
[14] = tested on: MDA-MB-231; experiment: Growth inhibition of human MDA-MB-231 cells at 10 uM incubated for 48 hrs by sulforhodamine B assay; type: functional, cell-based; procedure, shortened: as §1
[15] = tested on: U-937; experiment: Cytotoxicity against human U937 cells after 72 hrs by MTT assay; type: cell-based; conditions: u-937, 72 h
Procedure, shortened: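 Exponentially growing U-937 at 1 × 10^5 cells/mL in RPMI-1640 with 10% FBS were exposed to 200, 50, 12.5 and 3.125 µg/mL for 72 h at 37 °C, 5% CO2. MTT for 3 h, stopped with isopropanol/SDS, formazan read at 570 nm, blank-corrected. LC50 by Probit from % viability against untreated cells. Triplicate, at least two independent experiments.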

[16] = tested on: SF-295; experiment: Growth inhibition of human SF295 cells at 10 uM incubated for 48 hrs by sulforhodamine B assay; type: functional, cell-based; procedure, shortened: as §1
[17] = tested on: Cryptococcus neoformans; experiment: Growth inhibition of Cryptococcus neoformans ATCC 32264 at 125 ug/ml incubated for 48 hrs under dark condition by broth microdilution method relative to control; type: functional; conditions: ATCC 32264, 48 h, read-out: GI; procedure, shortened: as §4
[18] = tested on: RPMI-8226; experiment: Growth inhibition of human RPMI8226 cells at 10 uM incubated for 48 hrs by sulforhodamine B assay; type: functional, cell-based; procedure, shortened: as §1
[19] = tested on: Candida albicans; experiment: Growth inhibition of Candida albicans ATCC 10231 at 31.25 ug/ml incubated for 48 hrs under dark condition by broth microdilution method relative to control; type: functional; conditions: ATCC 10231, 48 h, read-out: GI; procedure, shortened: as §4
[20] = tested on: LOX IMVI; experiment: Growth inhibition of human LOXIMVI cells at 10 uM incubated for 48 hrs by sulforhodamine B assay; type: functional, cell-based; procedure, shortened: as §1
[21] = tested on: Cryptococcus neoformans; experiment: Growth inhibition of Cryptococcus neoformans ATCC 32264 at 7.8 ug/ml incubated for 48 hrs under dark condition by broth microdilution method relative to control; type: functional; conditions: ATCC 32264, 48 h, read-out: GI; procedure, shortened: as §4
[22] = tested on: Cryptococcus neoformans; experiment: Antifungal activity against Cryptococcus neoformans ATCC 32264 incubated for 48 hrs under dark condition by broth microdilution method; type: functional; conditions: ATCC 32264, 48 h
Procedure, shortened: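 CLSI M27-A3 broth microdilution in RPMI-1640, DMSO ≤1%, compounds at 250-0.98 µg/mL final. Inoculum 1-5 × 10^3 CFU/mL. Incubated 48 h at 30 °C in a moist dark chamber, read at OD405. MIC80 and MIC50 taken from % inhibition dose-response curves (mean ± SEM, triplicate). Amphotericin B was the positive control.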

[23] = tested on: Cryptococcus neoformans; experiment: Growth inhibition of Cryptococcus neoformans ATCC 32264 at 62.5 ug/ml incubated for 48 hrs under dark condition by broth microdilution method relative to control; type: functional; conditions: ATCC 32264, 48 h, read-out: GI; procedure, shortened: as §4
[24] = tested on: OVCAR-3; experiment: Growth inhibition of human OVCAR3 cells at 10 uM incubated for 48 hrs by sulforhodamine B assay; type: functional, cell-based; procedure, shortened: as §1
[25] = tested on: BT-549; experiment: Growth inhibition of human BT549 cells at 10 uM incubated for 48 hrs by sulforhodamine B assay; type: functional, cell-based; procedure, shortened: as §2
[26] = tested on: SK-MEL-5; experiment: Growth inhibition of human SK-MEL-5 cells at 10 uM incubated for 48 hrs by sulforhodamine B assay; type: functional, cell-based; procedure, shortened: as §3
[27] = tested on: MCF7; experiment: Growth inhibition of human MCF7 cells at 10 uM incubated for 48 hrs by sulforhodamine B assay; type: functional, cell-based; procedure, shortened: as §1

SMILES	growth inhibition (GI) [1]	growth inhibition (GI) [2]	growth inhibition (GI) [3]	growth inhibition (GI) [4]	growth inhibition (GI) [5]	growth inhibition (GI) [6]	growth inhibition (GI) [7]	inhibition of growth at 15.62 µg/mL [8] [%]	MIC [9] [µg/mL]	growth inhibition (GI) [10]	EC50 [11] [µg/mL]	growth inhibition (GI) [12]	growth inhibition (GI) [13]	growth inhibition (GI) [14]	LC50 [15] [µg/mL]	growth inhibition (GI) [16]	inhibition of growth at 125 µg/mL [17] [%]	growth inhibition (GI) [18]	inhibition of growth at 31.25 µg/mL [19] [%]	growth inhibition (GI) [20]	also measured
Clc1ccc(C2=NN(c3ccc(Cl)cc3)C(c3cccc(Nc4ccnc5cc(Cl)ccc45)c3)C2)cc1 (stereo not given)	inactive	inactive	inactive	inactive	inactive	inactive	inactive	6.09	> 1000	inactive	91.4 (≈ 168 µM)	inactive	inactive	inactive	> 200	inactive	46	inactive	7.02	inactive	inhibition of growth at 7.8 µg/mL [21]: 18.4%; MIC50 [22]: 250 µg/mL (≈ 460 µM); MIC80 [22]: ≥ 250 µg/mL; inhibition of growth at 62.5 µg/mL [23]: 25.8%; growth inhibition (GI) [24]: inactive; growth inhibition (GI) [25]: inactive; growth inhibition (GI) [26]: inactive; growth inhibition (GI) [27]: inactive
COc1cc(C2=NN(c3ccc(Cl)cc3)C(c3cccc(Nc4ccnc5cc(Cl)ccc45)c3)C2)cc(OC)c1OC (stereo not given)	inactive	inactive	inactive	inactive	inactive	inactive	inactive	8.02	> 1000	inactive	21.3 (≈ 35.5 µM)	inactive	inactive	inactive	> 200	inactive	17.1	inactive	8.05	inactive	inhibition of growth at 7.8 µg/mL [21]: 10.4%; MIC50 [22]: ≥ 250 µg/mL; MIC80 [22]: ≥ 250 µg/mL; inhibition of growth at 62.5 µg/mL [23]: 17.1%; growth inhibition (GI) [24]: inactive; growth inhibition (GI) [25]: inactive; growth inhibition (GI) [26]: inactive; growth inhibition (GI) [27]: inactive
Clc1ccc(C2=NN(c3ccccc3)C(c3cccc(Nc4ccnc5cc(Cl)ccc45)c3)C2)cc1 (stereo not given)	inactive	inactive	inactive	inactive	inactive	inactive	inactive	4.29	> 1000	inactive	11.7 (≈ 22.9 µM)	inactive	inactive	inactive	> 200	inactive	14.6	inactive	4.92	inactive	inhibition of growth at 7.8 µg/mL [21]: 0%; MIC50 [22]: ≥ 250 µg/mL; MIC80 [22]: ≥ 250 µg/mL; inhibition of growth at 62.5 µg/mL [23]: 0%; growth inhibition (GI) [24]: inactive; growth inhibition (GI) [25]: inactive; growth inhibition (GI) [26]: inactive; growth inhibition (GI) [27]: inactive
Clc1ccc(C2=NN(c3cc(Cl)cc(Cl)c3)C(c3cccc(Nc4ccnc5cc(Cl)ccc45)c3)C2)cc1 (stereo not given)	inactive	inactive	inactive	inactive	inactive	inactive	inactive	10.8	> 1000	inactive	12 (≈ 20.8 µM)	inactive	inactive	inactive	> 200	inactive	4.65	inactive	13.6	inactive	inhibition of growth at 7.8 µg/mL [21]: 0%; MIC50 [22]: ≥ 250 µg/mL; MIC80 [22]: ≥ 250 µg/mL; inhibition of growth at 62.5 µg/mL [23]: 1.2%; growth inhibition (GI) [24]: inactive; growth inhibition (GI) [25]: inactive; growth inhibition (GI) [26]: inactive; growth inhibition (GI) [27]: inactive
COc1ccc(C2=NN(c3ccc(Cl)cc3)C(c3cccc(Nc4ccnc5cc(Cl)ccc45)c3)C2)cc1 (stereo not given)	inactive	inactive	inactive	inactive	inactive	inactive	inactive	0	> 1000	inactive	27.7 (≈ 51.4 µM)	inactive	inactive	inactive	> 200	inactive	26.7	inactive	1.19	inactive	inhibition of growth at 7.8 µg/mL [21]: 10.1%; MIC50 [22]: 250 µg/mL (≈ 463 µM); MIC80 [22]: ≥ 250 µg/mL; inhibition of growth at 62.5 µg/mL [23]: 14.1%; growth inhibition (GI) [24]: inactive; growth inhibition (GI) [25]: inactive; growth inhibition (GI) [26]: inactive; growth inhibition (GI) [27]: inactive
